Series [1] deals with Mus musculus. In words: Anticonvulsant activity in mouse maximal electroshock seizure test following i.p. administration. The settings on record: ip. It counts as functional. In a few lines: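 Test agent given ip as a suspension at 30, 100 and 300 mg/kg to one to four mice, observed at 30 min and, in a separate test, at 4 h. Quantified values are ED50 (mg/kg) with 95% confidence limits.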
On the technique in general: Protection in the maximal electroshock model is a classic sign of anticonvulsant action.

Series [2] relates to Rattus norvegicus. The series can be described thus: Compound was tested for anticonvulsant activity by maximal electroshock seizure(MES) test in rat upon intraperitoneal administration. In kind it is functional. The settings on record: ip.
Series [3] can be described thus: (§1) Minimal motor impairment was measured in mouse by rotating rod test upon intraperitoneal administration. In kind it is toxicity. The settings on record: in vivo, ip. In a few lines:
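Mouse rotorod (rotating rod) test for minimal motor impairment after ip dosing, run alongside the MES and scMET screens. Reported as TD50 (mg/kg) ip with 95% confidence limits.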

Series [4] is described as follows: (§2) Ratio of TD50/ED50; TI indicates Therapeutic index. The settings on record: read-out: TI. In a few lines:
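Protective index calculated as TD50 (rotorod, ip) divided by MES ED50 (ip), both in mg/kg.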

Series [5] is described as follows: Minimal motor impairment was measured in rat by overt evidence of ataxia upon intraperitoneal administration. The settings on record: in vivo, ip.
For series [6], the system named is Rattus norvegicus. In words: Minimal motor impairment was measured in rat by rotating rod test upon intraperitoneal administration. The settings on record: ip.
Series [7] deals with Mus musculus. The series is described as §1. The settings on record: ip.
A short description of series [8]: as §2.
In series [9] the test system is Mus musculus. The series can be described thus: Ability to block seizures induced by bicuculline after intraperitoneal administration; NA indicates not active. In kind it is functional, organism-based.
For series [10], the system named is Mus musculus. In words: Effective dose was determined by Maximum Electroshock Seizure test after intraperitoneal dose in mouse. The settings on record: ip.
A short description of series [11]: Toxic dose was measured in rat by rotating rod test. The settings on record: in vivo.
A short description of series [12]: Toxic dose was measured in mouse by rotating rod test. The settings on record: in vivo.
Series [13] is described as follows: Ratio of TD50/ED50. In kind it is ADME. The settings on record: read-out: TI. An outline of the steps: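 Maximal electroshock seizure ED50 was determined with ip dosing and reported in mg/kg with 95% confidence limits. TD50 was determined ip by the rotating rod test for minimal motor impairment, and in some cases by overt ataxia. Protective index = TD50/ED50.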

Series [14] concerns Mus musculus. In words: Ability to block seizures induced by bicuculline after intraperitoneal administration. It counts as functional. The settings on record: ip.

These results are taken from ChEMBL document CHEMBL1130035, “Aroyl(aminoacyl)pyrroles, a new class of anticonvulsant agents” (J Med Chem, 1997).

Active and inactive are the calls of the source. No cut-off for these calls is given here. Bounds are passed on as bounds.

Broadly, the ED50 is the dose at which the effect has come halfway, by size or by number of responders. By TD50 is commonly meant the 50% point of the dose-response relation for the toxic effect studied. Low readings indicate greater toxicity, high ones lower toxicity.

For the molecule `CCN(CC)CC(=O)c1c(C)c(C(=O)c2ccc(Cl)cc2Cl)n(C)c1C`, the median effective dose (ED50) with Mus musculus [1] came out at 14.9 mg/kg; in the series with Rattus norvegicus [2] it was 19.4 mg/kg. Also, the TD50 in series [3] was 50.6 mg/kg; in series [5], above 500 mg/kg. The selectivity ratio in [4] was 3.38.
`CCCC(CCC)C(=O)O` [VALPROIC ACID]: the TD50 in the series with Rattus norvegicus [6] was 859 mg/kg.
As to `CCN(CC)CC(=O)c1c(C)c(C(=O)c2ccc(Cl)cc2)n(C)c1C`, the ED50 with Mus musculus [1] was 10.3 mg/kg; in the series on Rattus norvegicus [2], 15.5 mg/kg. Besides, the values for the TD50 in series [3] and in series [5] were 37.7 mg/kg and above 250 mg/kg, respectively. Besides, the selectivity ratio in [4] is 3.65.
For the molecule `CCN(CC)CC(=O)c1cc(C(=O)c2ccc(Cl)cc2)n(C)c1.Cl`, it took a dose of 19.3 mg/kg to reach the 50% effect level with Rattus norvegicus [2] (ED50). Further, the TD50 in series [3] is 40.5 mg/kg; in series [5], above 500 mg/kg. Also, in [4], the selectivity ratio turned out to be 2.81.
For `NC(=O)N1c2ccccc2C=Cc2ccccc21` [CARBAMAZEPINE], the 50% effective dose (ED50) was found to be 9.9 mg/kg in the series on Mus musculus [1] and 36 mg/kg in the series with Rattus norvegicus [2]. In addition, the TD50 in the series with Mus musculus [7] was found to be 47.8 mg/kg. For the same molecule, the selectivity ratio in series [8] amounted to 4.93. The ED50 entry in the series on Mus musculus [9] is “inactive”.
For the molecule `Cc1c(C(=O)CN2CCCC2)c(C)n(C)c1C(=O)c1ccc(Cl)cc1Cl.Cl`, the ED50 with Mus musculus [1] is 10.3 mg/kg; in the series on Rattus norvegicus [2], 19 mg/kg. In addition, the TD50 in [3] was 23.8 mg/kg; in series [5] it was above 200 mg/kg. Moreover, the selectivity ratio in series [4] came to 2.3.
`Cl.Cn1cc(C(=O)CN2CCCCCC2)cc1C(=O)c1ccc(Cl)cc1`: the ED50 in the series with Mus musculus [1] came to 27.5 mg/kg; in the series on Rattus norvegicus [2] it was 22 mg/kg. Further, the TD50 in series [3] was 46.1 mg/kg; in series [5], above 500 mg/kg. Besides, in [4], the selectivity ratio was 1.67.
With `O=C1NC(=O)C(c2ccccc2)(c2ccccc2)N1` [PHENYTOIN], the ED50 in the series with Mus musculus [10] turned out to be 6.48 mg/kg. Moreover, the TD50 in series [11] is above 500 mg/kg; in series [12], 42.8 mg/kg. In addition, the selectivity ratio in series [13] worked out at 6.6.
Regarding `Cn1cc(C(=O)CN2CCCC2)cc1C(=O)c1ccc(Cl)cc1`, the 50% effective dose (ED50) came out at 49.1 mg/kg in the series with Mus musculus [1] and 17.9 mg/kg in the series with Rattus norvegicus [2]. For the same molecule, the TD50 is 240 mg/kg in [3] and above 500 mg/kg in [5]. Besides, the selectivity ratio in series [4] came out at 4.89.
The molecule `Cn1cc(C(=O)c2ccc(Cl)cc2)cc1C(=O)CN1CCCCC1` gave an ED50 in the series on Mus musculus [1] of 59.7 mg/kg. Moreover, the TD50 in series [3] turned out to be 141 mg/kg. For the same molecule, the selectivity ratio in series [4] was 2.36.
For the molecule `Cl.Cn1cc(C(=O)CN2CCOCC2)cc1C(=O)c1cccc(Cl)c1`, the ED50 in the series on Mus musculus [1] turned out to be 37.4 mg/kg; in the series on Rattus norvegicus [2] it was 72 mg/kg. Besides, the TD50 is 110 mg/kg in series [3] and above 500 mg/kg in series [5]. In series [4], the selectivity ratio came out at 2.96.
For the molecule `Cn1cc(C(=O)CN2CCCCC2)cc1C(=O)c1ccc(Cl)cc1`, the ED50 with Mus musculus [1] turned out to be 24.4 mg/kg; in the series on Rattus norvegicus [2], 8.4 mg/kg. For the same molecule, the TD50 in series [3] is 74.2 mg/kg; in [5], 342 mg/kg. The selectivity ratio in series [4] was 3.05.
`Cn1cc(C(=O)CN2CCCC2)cc1C(=O)c1cccc(Cl)c1.[O-][Cl+3]([O-])([O-])O`: the ED50 in the series on Mus musculus [1] came to 16.5 mg/kg. In addition, the TD50 in [3] was 55.6 mg/kg. Moreover, the selectivity ratio in [4] was found to be 3.38.
The like results for `Cl.Cn1cc(C(=O)CNC23C[C@H]4C[C@@H](C2)C[C@@H](C3)C4)cc1C(=O)c1ccccc1Cl` were, in that order, 159 mg/kg, above 250 mg/kg and above 1.57.
Turning to `O=C(CN1CCOCC1)c1c[nH]c(C(=O)c2ccc(Cl)cc2)c1`, the ED50 with Mus musculus [1] worked out at 86.2 mg/kg; in the series with Rattus norvegicus [2] it was 41 mg/kg. The TD50 stood at 84.1 mg/kg in series [3] and 88 mg/kg in series [5]. Besides, in series [4], the selectivity ratio amounted to 0.98.
As for `Cc1c(C(=O)CN2CCCCC2)c(C)n(C)c1C(=O)c1ccc(Cl)cc1`, the ED50 in the series with Mus musculus [1] was 23.9 mg/kg; in the series on Mus musculus [14] it was 25.2 mg/kg; with Rattus norvegicus [2] it was 28.1 mg/kg. The results for the TD50 in series [3] and in [5] were 113 mg/kg and above 500 mg/kg, respectively. In series [4], the selectivity ratio came out at 4.73.
For `CCN(CC)CC(=O)c1cc(C(=O)c2ccc(OC)cc2)n(C)c1.Cl`, it took a dose of 33 mg/kg to reach the 50% effect level in the series with Mus musculus [1] (ED50). The TD50 in [3] was found to be 45.1 mg/kg. The selectivity ratio in [4] was determined as 1.37.
In the case of `Cc1c(C(=O)CN2CCCC2)c(C)n(C)c1C(=O)c1ccc(Cl)cc1`, the results for the 50% effective dose (ED50) in the series on Mus musculus [1] and in the series with Rattus norvegicus [2] were 15.2 mg/kg and 16.2 mg/kg, respectively. Besides, the values for the TD50 in series [3] and in series [5] were 54.8 mg/kg and 203 mg/kg, respectively. In addition, in series [4], the selectivity ratio came to 3.6.
As for `Cc1c(C(=O)CN2CCOCC2)c(C)n(C)c1C(=O)c1ccc(Cl)cc1`, it took a dose of 87.6 mg/kg to reach the 50% effect level in the series with Mus musculus [1] (ED50). In addition, the TD50 in [3] was found to be 233 mg/kg. Besides, the selectivity ratio in series [4] was 2.66.
